Assay results from different studies.
Each line is one published result; the experiments were not run side by side.
DHODH: Dihydroorotate dehydrogenase (quinone), mitochondrial (DHODH, Homo sapiens, UniProt Q02127)
PIK3CG: Phosphatidylinositol 4,5-bisphosphate 3-kinase catalytic subunit gamma isoform (PIK3CG, Homo sapiens, UniProt P48736)
PTGS2: Prostaglandin G/H synthase 2 (PTGS2, Homo sapiens, UniProt P35354)
SCTR: Secretin receptor (SCTR, Homo sapiens, UniProt P47872)
SHMT2: Serine hydroxymethyltransferase, mitochondrial (SHMT2, Homo sapiens, UniProt P34897)

`Cn1nc2c(=O)n(C3CC3)nc(C3CC3)c2c1Cc1ccc(C(F)(F)F)c(F)c1` has an IC50 of 2300 nM (DHODH; enzyme activity; inhibitor).
The IC50 of `COc1cc2ncnc(Nc3ccc4c(c3)/C(=C/c3cccc(Cl)c3)C(=O)N4C)c2cc1OC` is reported as 197 nM (PIK3CG; enzyme activity; inhibitor; ADP detection).
The IC50 of `CCCc1cc(C(=O)Nc2ccc(C(C)=O)cc2)c(NC(=O)c2ccccc2)s1` is reported as 1230 nM (PTGS2; enzyme activity; inhibitor).
`CCn1ccc2c(Cc3ccc(C(F)(F)F)nc3)n(C)nc2c1=O` gave an IC50 of greater than 100000 nM (DHODH; enzyme activity; inhibitor; absorbance).
The IC50 of `Cc1noc(C)c1-c1cc(Cl)c(Nc2ccccc2C(=O)O)c(Cl)c1` is reported as 1400 nM (DHODH; enzyme activity; inhibitor; absorbance).
`COc1cc2ncnc(N(C)c3ccc4c(c3)/C(=C/c3cccc(Cl)c3)C(=O)N4C)c2cc1OC` gave an IC50 of 118 nM (PIK3CG; enzyme activity; inhibitor; ADP detection).
`CC1=NN(/C(=N/c2nnc(C)s2)Nc2ccc(C)c(C)c2)C(c2ccc(F)cc2)S1` (centres unmarked) has an EC50 of 800 nM (SCTR; cAMP; agonist; TR-FRET).
`COc1cc2ncnc(Nc3ccc4c(c3)/C(=C/c3ccccc3)C(=O)N4C)c2cc1OC` gave an IC50 of 194 nM (PIK3CG; enzyme activity; inhibitor; ADP detection).
For `CC(=O)N(CC#Cc1cccc(C(N)=O)c1)C[C@H]1C[C@@H](n2ccc3c(Cl)ncnc32)[C@H](O)[C@@H]1O`, the Kd was 2110 nM (SHMT2; binding; MST).
For `CCn1cc(C2CC2)c2c(CN3CCC(C)(F)CC3)n(C)nc2c1=O`, the IC50 was greater than 100000 nM (DHODH; enzyme activity; inhibitor; absorbance).
The IC50 of `Cc1nc(Nc2ccc3c(c2)C(C)(C)C(=O)N3)c2ccccc2n1` is reported as 134 nM (PIK3CG; enzyme activity; inhibitor; ADP detection).
With `NC(=O)c1cccc(C#CCN(CC[C@H](N)C(=O)O)C[C@H]2O[C@@H](n3cnc4c(N)ncnc43)[C@H](O)[C@@H]2O)c1` the Kd was 66000 nM (SHMT2; binding; MST).
The IC50 of `COc1cc2ncnc(Nc3ccc4c(c3)/C(=C/c3ccccc3)C(=O)N4)c2cc1OC` is reported as 109 nM (PIK3CG; enzyme activity; inhibitor; ADP detection).
`CCCc1ccc(/N=C(/Nc2nnc(C)s2)N2N=C(C)SC2c2ccc(C)cc2)cc1` (centres unmarked) has an EC50 of greater than 50000 nM (SCTR; cAMP; agonist; TR-FRET).
For `O=C(/C=C/c1ccc(O)c(O)c1)O[C@@H]1C[C@](O)(C(=O)O)C[C@@H](O)[C@H]1O`, the IC50 was 30000 nM (PTGS2; enzyme activity; inhibitor; fluorescence).
`CC[C@@](O)(c1cnc(C(F)(F)F)c(Cl)c1)c1c2ncn(C3CC3)c(=O)c2nn1C` gave an IC50 of 4000 to 6000 nM (DHODH; enzyme activity; inhibitor; absorbance).
`CC1=NN(/C(=N/c2nnc(C)s2)Nc2ccc(C)c(C)c2)C(c2ccc(-c3ccccc3)cc2)S1` (centres unmarked) has an EC50 of 700 nM (SCTR; cAMP; agonist; TR-FRET).
